Measurements published in ChEMBL document CHEMBL1129239, “Synthesis and structure--activity relationships of fused imidazopyridines: a new series of benzodiazepine receptor ligands” (J Med Chem, 1996).
Active and inactive are the calls of the source. The calls are words filed in the database; no cut-off is given here.

Legend:
[1] = biological target: GABA-A receptor; anion channel; experiment: Displacement of [3H]diazepam from rat cerebral cortex benzodiazepine receptor; assay type: tissue-based
Mus musculus [2] = organism: Mus musculus; experiment: Activity in mouse pentylenetetrazole convulsant test.; assay type: functional
Summary of the method: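 Male mice, 8-16 per group. Test compound dosed orally 1 h before sc PTZ, either a convulsive 125 mg/kg (protection) or a subconvulsive 75 or 90 mg/kg (potentiation). Animals were watched 2 h for tonic convulsions and death. ED50 came from probit analysis.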

Mus musculus [3] = experiment: Inverse agonist activity was evaluated by Mouse pentylenetetrazole (PTZ) proconvulsant activity test at 3.53-11.93 mg/kg by peroral administration of 90 mg/kg convulsive dose of PTZ.; assay type: functional; conditions: route oral
Mus musculus [4] = experiment: Inverse agonist activity was evaluated by Mouse pentylenetetrazole (PTZ) proconvulsant activity test at 4.54-12.28 mg/kg by administering 75 mg/kg convulsive dose of PTZ, 1 hr after oral administration of test compound; assay type: functional
Summary of the method: (§1)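 Male mice, 8-16 per group. Test compound given po, followed 1 h later by a subconvulsive dose of PTZ (75 mg/kg sc). Tonic convulsions and death were scored over a 2-h observation.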

Mus musculus [5] = experiment: Inverse agonist activity was evaluated by Mouse pentylenetetrazole (PTZ) proconvulsant activity test; by administering 75 mg/kg convulsive dose of PTZ, 1 hr after oral administration of test compound; assay type: functional; summary of the method: as §1
Mus musculus [6] = experiment: Inverse agonist activity was evaluated by Mouse pentylenetetrazole (PTZ) proconvulsant activity test; by peroral administration of 90 mg/kg convulsive dose of PTZ.; assay type: functional; conditions: route oral
Mus musculus [7] = experiment: Agonist activity was evaluated by mouse pentylenetetrazole (PTZ) convulsant test after p.o. administration; conditions: po
Mus musculus [8] = experiment: Inverse agonist activity was evaluated by mouse pentylenetetrazole (PTZ) proconvulsant activity test; by administering 75 mg/kg convulsive dose of PTZ, 1 hr after oral administration of test compound; In active to 10 iv; assay type: functional, organism-based; design: dose 75 mg/kg; summary of the method: as §1
Mus musculus [9] = experiment: Inverse agonist activity was evaluated by mouse pentylenetetrazole (PTZ) proconvulsant activity test at 6.7-16.7 mg/kg by peroral administration of 90 mg/kg convulsive dose of PTZ; assay type: functional; conditions: route oral
Mus musculus [10] = experiment: Inverse agonist activity was evaluated by Mouse pentylenetetrazole (PTZ) proconvulsant activity test at 25.87-58.54 mg/kg by administering 75 mg/kg convulsive dose of PTZ, 1 hr after oral administration of test compound; assay type: functional; summary of the method: as §1
Mus musculus [11] = experiment: Inverse agonist activity was evaluated by Mouse pentylenetetrazole (PTZ) proconvulsant activity test at 14.6-34.51 mg/kg by peroral administration of 90 mg/kg convulsive dose of PTZ.; assay type: functional; conditions: route oral
Mus musculus [12] = experiment: Inverse agonist activity was evaluated by Mouse pentylenetetrazole (PTZ) proconvulsant activity test at 22.39-75 mg/kg by peroral administration of 90 mg/kg convulsive dose of PTZ.; assay type: functional; conditions: route oral
Mus musculus [13] = experiment: Inverse agonist activity was evaluated by Mouse pentylenetetrazole (PTZ) proconvulsant activity test at 50 mg/kg by administering 75 mg/kg convulsive dose of PTZ, 1 hr after oral administration of test compound; assay type: functional; summary of the method: as §1
Mus musculus [14] = experiment: Inverse agonist activity was evaluated by mouse pentylenetetrazole (PTZ) proconvulsant activity test; by peroral administration of 90 mg/kg convulsive dose of PTZ.; assay type: functional; conditions: route oral
Mus musculus [15] = experiment: Inverse agonist activity was evaluated by mouse pentylenetetrazole (PTZ) proconvulsant activity test; by administering 75 mg/kg convulsive dose of PTZ, 1 hr after oral administration of test compound; assay type: functional; summary of the method: as §1
Mus musculus [16] = experiment: Inverse agonist activity was evaluated by Mouse pentylenetetrazole (PTZ) proconvulsant activity test; by peroral administration of 90 mg/kg convulsive dose of PTZ; inactive to 10 mg/kg administered intravenously; assay type: functional, organism-based
Mus musculus [17] = experiment: Agonist activity was evaluated by mouse pentylenetetrazole (PTZ) convulsant test; inactive to 10 mg/kg administered intravenously; assay type: functional, organism-based; design: dose 10 mg/kg
Mus musculus [18] = experiment: Inverse agonist activity was evaluated by Mouse pentylenetetrazole (PTZ) proconvulsant activity test at 11.71-22.28 mg/kg by administering 75 mg/kg convulsive dose of PTZ, 1 hr after oral administration of test compound; assay type: functional; summary of the method: as §1
Mus musculus [19] = experiment: Inverse agonist activity was evaluated by Mouse pentylenetetrazole (PTZ) proconvulsant activity test; at 3.64-18.28 mg/kg by peroral administration of 90 mg/kg convulsive dose of PTZ.; assay type: functional; conditions: route oral
Mus musculus [20] = experiment: Inverse agonist activity was evaluated by Mouse pentylenetetrazole (PTZ) proconvulsant activity test 9.76-20.68 mg/kg by peroral administration of 90 mg/kg convulsive dose of PTZ.; assay type: functional; conditions: route oral
Mus musculus [21] = experiment: Inverse agonist activity was evaluated by mouse pentylenetetrazole (PTZ) proconvulsant activity test at 10 mg/kg by peroral administration of 90 mg/kg convulsive dose of PTZ.; assay type: functional
Mus musculus [22] = experiment: Inverse agonist activity was evaluated by mouse pentylenetetrazole (PTZ) proconvulsant activity test; by peroral administration of 90 mg/kg convulsive dose of PTZ; inactive to 10 mg/kg administered intravenously; assay type: functional, organism-based
Mus musculus [23] = experiment: Inverse agonist activity was evaluated by Mouse pentylenetetrazole (PTZ) proconvulsant activity test at 28.18 mg/kg by administering 75 mg/kg convulsive dose of PTZ, 1 hr after oral administration of test compound; assay type: functional; summary of the method: as §1
Mus musculus [24] = experiment: Inverse agonist activity was evaluated by Mouse pentylenetetrazole (PTZ) proconvulsant activity test; at 7.7-119.81 mg/kg by peroral administration of 90 mg/kg convulsive dose of PTZ.; assay type: functional; conditions: route oral

Cc1cc(-c2nc3c(cnc4ccccc43)[nH]2)cs1
Ki [1]: 4.5 nM

Cc1cc(-c2nc3c(cnc4cccc(F)c43)[nH]2)on1
ED50 (Mus musculus [2]): 4.86 mg/kg | Ki [1]: 4.9 nM

Cc1cc(-c2nc3c4c(ncc3[nH]2)CCC4)on1
ED50 (Mus musculus [2]): 5.97 mg/kg | Ki [1]: 14.6 nM

Cc1cc(-c2nc3c(cnc4cc(F)ccc43)[nH]2)on1
ED50 (Mus musculus [2]): 5.15 mg/kg | Ki [1]: 1.4 nM

CCc1cc(-c2nc3c(cnc4ccccc43)[nH]2)on1
ED50 (Mus musculus [2]): 13.5 mg/kg | Ki [1]: 1.2 nM

Clc1ccc(-c2nc3c(cnc4ccccc43)[nH]2)cc1
Ki [1]: 270 nM

Clc1ccc2c3nc(-c4ccon4)nc-3c[nH]c2c1
ED50 (Mus musculus [2]): 27.2 mg/kg | Ki [1]: 3.5 nM

Cc1cc(-c2nc3c4c(ncc3[nH]2)CCCC4)on1
ED50 (Mus musculus [2]): 8.12 mg/kg | Ki [1]: 2.2 nM

Clc1cccc2[nH]cc3nc(-c4ccon4)nc-3c12
ED50 (Mus musculus [3]): 5.95 mg/kg | Ki [1]: 7.8 nM | ED50 (Mus musculus [4]): 7.21 mg/kg

c1cc(-c2nc3c[nH]c4c(c-3n2)COCC4)no1
ED50 (Mus musculus [5]): 25 mg/kg | Ki [1]: 2.7 nM | ED50 (Mus musculus [6]): 19.6 mg/kg

Cc1cc(-c2nc3c(cnc4ccccc43)[nH]2)no1
ED50 (Mus musculus [2]): 16.4 mg/kg | Ki [1]: 0.9 nM

CCc1cc(-c2nc3c(cnc4ccccc43)[nH]2)no1
ED50 (Mus musculus [2]): 19.2 mg/kg | Ki [1]: 1.1 nM

CN1C(=O)CN=C(c2ccccc2)c2cc(Cl)ccc21 [DIAZEPAM]
ED50 (Mus musculus [7]): 0.67 mg/kg

Cc1cc(-c2nc3c4c(ncc3[nH]2)CCOC4)on1
ED50 (Mus musculus [2]): 11.2 mg/kg | Ki [1]: 3.3 nM

c1ccc2c(c1)ncc1[nH]c(-c3ccon3)nc12
ED50 (Mus musculus [8]): inactive | Ki [1]: 0.6 nM | ED50 (Mus musculus [9]): 10.1 mg/kg

Cc1cc(-c2nc3c(cnc4ccccc43)[nH]2)on1
ED50 (Mus musculus [2]): 5.89 mg/kg | Ki [1]: 0.9 nM

Cc1cc(-c2nc3c(cnc4cccc(Cl)c43)[nH]2)on1
ED50 (Mus musculus [2]): 8.53 mg/kg | Ki [1]: 13.7 nM

Fc1cccc2[nH]cc3nc(-c4ccon4)nc-3c12
ED50 (Mus musculus [10]): 35.7 mg/kg | Ki [1]: 3.4 nM | ED50 (Mus musculus [11]): 21.2 mg/kg

COc1ccc2[nH]cc3nc(-c4cc(C)no4)nc-3c2c1
ED50 (Mus musculus [2]): 21.6 mg/kg | Ki [1]: 0.9 nM

COc1ccc2[nH]cc3nc(-c4ccon4)nc-3c2c1
Ki [1]: 0.5 nM | ED50 (Mus musculus [12]): 31.5 mg/kg | Animals affected (Mus musculus [13]): 25%

Fc1ccc2c3nc(-c4ccon4)nc-3c[nH]c2c1
ED50 (Mus musculus [2]): 39.9 mg/kg | Ki [1]: 0.9 nM

c1cc(-c2nc3c4c(ncc3[nH]2)CCC4)no1
ED50 (Mus musculus [14]): 4.72 mg/kg | ED50 (Mus musculus [15]): 9.22 mg/kg | Ki [1]: 5.3 nM

c1cc(-c2nc3c4c(ncc3[nH]2)CCCCC4)no1
Animals affected (Mus musculus [16]): inactive | ED50 (Mus musculus [17]): inactive | Ki [1]: 5.2 nM

COc1ccc2c3nc(-c4ccon4)nc-3c[nH]c2c1
ED50 (Mus musculus [18]): 16.2 mg/kg | ED50 (Mus musculus [19]): 8.77 mg/kg | Ki [1]: 7.2 nM

O=C1C2C=Nc3ccccc3C2=NN1c1ccccc1 (stereo not given) [CGS-8216]
ED50 (Mus musculus [5]): 25 mg/kg

Cc1cc(-c2nc3c4c(ncc3[nH]2)CCCCC4)on1
ED50 (Mus musculus [2]): 12.4 mg/kg | Ki [1]: 15.6 nM

c1ccc(-c2nc3c(cnc4ccccc43)[nH]2)cc1
Ki [1]: 22 nM

Clc1ccc2[nH]cc3nc(-c4ccon4)nc-3c2c1
ED50 (Mus musculus [20]): 14.2 mg/kg | Ki [1]: 0.8 nM | Animals affected (Mus musculus [13]): 25%

Cc1cc(-c2nc3c(cnc4ccc(Cl)cc43)[nH]2)on1
ED50 (Mus musculus [2]): 10.6 mg/kg | Ki [1]: 0.5 nM

Fc1cccc2c1ncc1[nH]c(-c3ccon3)nc12
Ki [1]: 40 nM | Animals affected (Mus musculus [21]): 37.5%

Cc1cc(-c2nc3c(cnc4ccc(F)cc43)[nH]2)on1
ED50 (Mus musculus [2]): 5.41 mg/kg | Ki [1]: 1.1 nM

Cc1cc(-c2nc3c(cnc4c(Cl)cccc43)[nH]2)on1
Animals affected (Mus musculus [16]): inactive | ED50 (Mus musculus [17]): inactive

Cc1cc(-c2nc3c(cnc4cc(Cl)ccc43)[nH]2)on1
ED50 (Mus musculus [2]): 29.8 mg/kg | Ki [1]: 18.8 nM

Clc1cccc2c1ncc1[nH]c(-c3ccon3)nc12
Animals affected (Mus musculus [22]): inactive | ED50 (Mus musculus [17]): inactive | Ki [1]: 524 nM

c1csc(-c2nc3c[nH]c4ccccc4c-3n2)c1
Ki [1]: 1.7 nM

Fc1ccc2[nH]cc3nc(-c4ccon4)nc-3c2c1
ED50 (Mus musculus [23]): 64.1 mg/kg | ED50 (Mus musculus [24]): 16.5 mg/kg | Ki [1]: 0.8 nM

c1ccc2c(c1)ncc1[nH]c(-c3ccno3)nc12
ED50 (Mus musculus [16]): inactive | ED50 (Mus musculus [5]): 1.94 mg/kg | ED50 (Mus musculus [17]): inactive | Ki [1]: 1 nM

Cc1cc(-c2nc3c(cnc4c(F)cccc43)[nH]2)on1
ED50 (Mus musculus [17]): inactive | Ki [1]: 302 nM

c1cc(-c2nc3c4c(ncc3[nH]2)CCCC4)no1
Animals affected (Mus musculus [22]): inactive | ED50 (Mus musculus [17]): inactive | Ki [1]: 1.2 nM

COc1ccc2c3nc(-c4cc(C)no4)nc-3c[nH]c2c1
Animals affected (Mus musculus [16]): inactive | ED50 (Mus musculus [5]): 46.2 mg/kg | ED50 (Mus musculus [17]): inactive | Ki [1]: 9.5 nM
